# Test results taken from ChEMBL document CHEMBL5303300, “EUbOPEN Chemogenomics Library - Multiplex” (2023).
# “And” between values parts separate entries of the source, which are not always exact repeats. Identical values can stand only once.
# Tested on: HEK-293T
# Assay: Multiplex assay against HEK293T
# Format: toxicity, cell-based
# Conditions: human, number of replicates 2
# Summary of the method: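 Live cells were stained at seeding with Hoechst33342, BioTracker Green Microtubule Cytoskeleton Dye, MitoTracker Red and Annexin V Alexa Fluor 680. Following compound addition, they were imaged on a CQ1 microscope at 37°C and 5% CO2 and gated by CellPathfinder machine learning into Hoechst high-intensity objects or normal cells, with normal cells split into healthy, pyknosed or fragmented nuclei and pyknosed cells into mitotic or apoptotic. Tubulin, mitochondrial-mass and membrane-permeability phenotypes are per cents of healthy-nucleus cells.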
# [1] = 12 h, 1 µM, compound concentration 1 uM
# [2] = 12 h, 10 µM, compound concentration 10 uM
# [3] = 24 h, 1 µM, compound concentration 1 uM
# [4] = 24 h, 10 µM, compound concentration 10 uM
# [5] = 48 h, 1 µM, compound concentration 1 uM
# [6] = 48 h, 10 µM, compound concentration 10 uM
structure (smiles),measurement,setting,value
O=C(NCc1ccc(F)cc1)N1CCN2C(=O)OC(c3ccccc3)(c3ccccc3)C2C1 (stereo unspecified),Population Apoptotic (%),[1],56% and 58%
same,Population Fragmented Nuclei (%),[1],5% and 3%
same,Population Healthy Nuclei (%),[1],82% and 77%
same,Population Hoechst High Intensity Objects (%),[1],8% and 6%
same,Population Membrane Permeable-Phenotype (%),[1],6% and 1%
same,Population Mitochondria Different-Phenotype (%),[1],18% and 19%
same,Population Mitotic Cells (%),[1],43% and 41%
same,Population Normal (%),[1],91% and 93%
same,Population Pyknosed Nuclei (%),[1],11% and 19%
same,Population Tubulin-Different-Phenotype (%),[1],76% and 63%
same,Total Cell Count,[1],761 and 454
same,Population Apoptotic (%),[2],72% and 41%
same,Population Fragmented Nuclei (%),[2],2%
same,Population Healthy Nuclei (%),[2],75% and 85%
same,Population Hoechst High Intensity Objects (%),[2],7% and 4%
same,Population Membrane Permeable-Phenotype (%),[2],5% and 3%
same,Population Mitochondria Different-Phenotype (%),[2],34% and 53%
same,Population Mitotic Cells (%),[2],27% and 58%
same,Population Normal (%),[2],92% and 95%
same,Population Pyknosed Nuclei (%),[2],21% and 12%
same,Population Tubulin-Different-Phenotype (%),[2],93% and 97%
same,Total Cell Count,[2],433 and 482
same,Population Apoptotic (%),[3],36% and 63%
same,Population Fragmented Nuclei (%),[3],8% and 5%
same,Population Healthy Nuclei (%),[3],83%
same,Population Hoechst High Intensity Objects (%),[3],7% and 9%
same,Population Membrane Permeable-Phenotype (%),[3],5% and 2%
same,Population Mitochondria Different-Phenotype (%),[3],4% and 8%
same,Population Mitotic Cells (%),[3],63% and 36%
same,Population Normal (%),[3],92% and 90%
same,Population Pyknosed Nuclei (%),[3],7% and 11%
same,Population Tubulin-Different-Phenotype (%),[3],51% and 38%
same,Total Cell Count,[3],1157 and 707
same,Population Apoptotic (%),[4],70% and 54%
same,Population Fragmented Nuclei (%),[4],2% and 4%
same,Population Healthy Nuclei (%),[4],83% and 85%
same,Population Hoechst High Intensity Objects (%),[4],9% and 5%
same,Population Membrane Permeable-Phenotype (%),[4],6% and 3%
same,Population Mitochondria Different-Phenotype (%),[4],31% and 55%
same,Population Mitotic Cells (%),[4],29% and 45%
same,Population Normal (%),[4],90% and 94%
same,Population Pyknosed Nuclei (%),[4],14% and 10%
same,Population Tubulin-Different-Phenotype (%),[4],90% and 94%
same,Total Cell Count,[4],529 and 537
same,Population Fragmented Nuclei (%),[5],16% and 10%
same,Population Healthy Nuclei (%),[5],80% and 86%
same,Population Hoechst High Intensity Objects (%),[5],9%
same,Population Membrane Permeable-Phenotype (%),[5],8% and 3%
same,Population Mitochondria Different-Phenotype (%),[5],0% and 1%
same,Population Mitotic Cells (%),[5],91% and 68%
same,Population Normal (%),[5],90%
same,Population Pyknosed Nuclei (%),[5],2% and 3%
same,Population Tubulin-Different-Phenotype (%),[5],30% and 21%
same,Total Cell Count,[5],2926 and 1423
same,Population Apoptotic (%),[6],45% and 43%
same,Population Fragmented Nuclei (%),[6],5% and 8%
same,Population Healthy Nuclei (%),[6],87% and 85%
same,Population Hoechst High Intensity Objects (%),[6],6%
same,Population Membrane Permeable-Phenotype (%),[6],6% and 10%
same,Population Mitochondria Different-Phenotype (%),[6],39% and 15%
same,Population Mitotic Cells (%),[6],55% and 56%
same,Population Normal (%),[6],93%
same,Population Pyknosed Nuclei (%),[6],6% and 5%
same,Population Tubulin-Different-Phenotype (%),[6],93% and 82%
same,Total Cell Count,[6],655 and 824
Cn1cc(-n2cnc3c(NCc4nc5cc(Cl)c(Cl)cc5[nH]4)nc(N4CCOCC4)nc32)cn1,Population Apoptotic (%),[1],69% and 59%
same,Population Fragmented Nuclei (%),[1],3% and 5%
same,Population Healthy Nuclei (%),[1],76% and 75%
same,Population Hoechst High Intensity Objects (%),[1],16% and 17%
same,Population Membrane Permeable-Phenotype (%),[1],3% and 1%
same,Population Mitochondria Different-Phenotype (%),[1],65% and 66%
same,Population Mitotic Cells (%),[1],30% and 40%
same,Population Normal (%),[1],83% and 82%
same,Population Pyknosed Nuclei (%),[1],20% and 19%
same,Population Tubulin-Different-Phenotype (%),[1],83% and 84%
same,Total Cell Count,[1],293 and 335
same,Population Apoptotic (%),[2],71% and 65%
same,Population Fragmented Nuclei (%),[2],4% and 2%
same,Population Healthy Nuclei (%),[2],78% and 76%
same,Population Hoechst High Intensity Objects (%),[2],18% and 12%
same,Population Membrane Permeable-Phenotype (%),[2],1% and 2%
same,Population Mitochondria Different-Phenotype (%),[2],77% and 73%
same,Population Mitotic Cells (%),[2],28% and 34%
same,Population Normal (%),[2],81% and 87%
same,Population Pyknosed Nuclei (%),[2],16% and 20%
same,Population Tubulin-Different-Phenotype (%),[2],95% and 96%
same,Total Cell Count,[2],262 and 266
same,Population Apoptotic (%),[3],72% and 66%
same,Population Fragmented Nuclei (%),[3],2% and 4%
same,Population Healthy Nuclei (%),[3],72% and 74%
same,Population Hoechst High Intensity Objects (%),[3],25% and 27%
same,Population Membrane Permeable-Phenotype (%),[3],3% and 0%
same,Population Mitochondria Different-Phenotype (%),[3],75% and 82%
same,Population Mitotic Cells (%),[3],27% and 33%
same,Population Normal (%),[3],74% and 72%
same,Population Pyknosed Nuclei (%),[3],25% and 20%
same,Population Tubulin-Different-Phenotype (%),[3],78% and 89%
same,Total Cell Count,[3],256 and 257
same,Population Apoptotic (%),[4],69% and 85%
same,Population Fragmented Nuclei (%),[4],2% and 5%
same,Population Healthy Nuclei (%),[4],81% and 80%
same,Population Hoechst High Intensity Objects (%),[4],21% and 11%
same,Population Membrane Permeable-Phenotype (%),[4],2% and 0%
same,Population Mitochondria Different-Phenotype (%),[4],87% and 88%
same,Population Mitotic Cells (%),[4],30% and 14%
same,Population Normal (%),[4],78% and 88%
same,Population Pyknosed Nuclei (%),[4],15% and 13%
same,Population Tubulin-Different-Phenotype (%),[4],92% and 95%
same,Total Cell Count,[4],217
same,Population Apoptotic (%),[5],69% and 62%
same,Population Fragmented Nuclei (%),[5],7% and 6%
same,Population Healthy Nuclei (%),[5],69% and 74%
same,Population Hoechst High Intensity Objects (%),[5],20% and 29%
same,Population Membrane Permeable-Phenotype (%),[5],5% and 1%
same,Population Mitochondria Different-Phenotype (%),[5],66% and 78%
same,Population Mitotic Cells (%),[5],30% and 37%
same,Population Normal (%),[5],79% and 70%
same,Population Pyknosed Nuclei (%),[5],22% and 19%
same,Population Tubulin-Different-Phenotype (%),[5],75% and 87%
same,Total Cell Count,[5],308 and 317
same,Population Apoptotic (%),[6],70% and 84%
same,Population Fragmented Nuclei (%),[6],5%
same,Population Healthy Nuclei (%),[6],78% and 70%
same,Population Hoechst High Intensity Objects (%),[6],17% and 11%
same,Population Membrane Permeable-Phenotype (%),[6],1% and 2%
same,Population Mitochondria Different-Phenotype (%),[6],89% and 87%
same,Population Mitotic Cells (%),[6],29% and 16%
same,Population Normal (%),[6],82% and 88%
same,Population Pyknosed Nuclei (%),[6],16% and 23%
same,Population Tubulin-Different-Phenotype (%),[6],94% and 93%
same,Total Cell Count,[6],275 and 237
